Data set [1] in a line: folding enthalpy; higher = less favourable; fluorescence melt of hairpins on a sequencing array, two-state fit. As to conditions: sodium 0.088 M. The method in brief:
(§1)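 Two-state fits, bootstrapped, provided melting temperature and folding enthalpy from Cy3 fluorescence normalised to pre-quench Cy3 and to control constructs. Library hairpins with annealed Cy3 and quencher oligos were imaged on a sequenced MiSeq flow cell in 50 mM Na-HEPES pH 8.0, 25 mM NaCl, at 2.5 °C intervals up to 60 °C. Four replicates were combined with inverse-variance weighting. A 9.35 °C upward shift was applied to fitted temperatures to match UV melts.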

The nature of data set [2]: melting temperature; fluorescence melt of hairpins on a sequencing array, two-state fit, raised by 9.35 °C to match UV melts. As to conditions: sodium 0.088 M. The procedure, abridged:
as §1

As for GATCCCGCAGGGGATC ((((((....)))))), the folding enthalpy in data set [1] was -15.7 kcal/mol. Also, the Tm in data set [2] stood at 65.5 °C.

On to GATCCCGCCCGGGATC ((((((....)))))), for which, in data set [1], the folding enthalpy was -32.8 kcal/mol. In addition, the Tm in data set [2] came out at 67.1 °C.

In the case of GATCCCGCCTGGGATC ((((((....)))))), the folding enthalpy in data set [1] was -39.1 kcal/mol. For the same sequence, in data set [2], the Tm amounted to 64.9 °C.

Consider GATCCCGCGGGGGATC ((((((....)))))), for which, in data set [1], the folding enthalpy was -31 kcal/mol. In data set [2], the Tm amounted to 59.9 °C.

Regarding GATCCCGCTTGGGATC ((((((....)))))), the folding enthalpy in data set [1] is -46.9 kcal/mol. In data set [2], the Tm stood at 59.5 °C.

Regarding GATCCCGGACGGGATC ((((((....)))))), the folding enthalpy in data set [1] is -34.5 kcal/mol. The Tm in data set [2] was 68.5 °C.

With GATCCCGGCGGGATC ((((((...)))))), in data set [1], the folding enthalpy was -36.5 kcal/mol. Further, in data set [2], the Tm amounted to 68.2 °C.

Consider GATCCCGGCGGGGATC ((((((....)))))), for which the folding enthalpy in data set [1] is -47.7 kcal/mol. In data set [2], the Tm turned out to be 61.3 °C.

As to GATCCCGGCTGGGATC ((((((....)))))), the folding enthalpy in data set [1] was -32 kcal/mol. In addition, in data set [2], the Tm came out at 60.4 °C.

Regarding GATCCCGTCGGGATC ((((((...)))))), the folding enthalpy in data set [1] was -37.7 kcal/mol. The Tm in data set [2] came to 67.2 °C.

Turning to GATCCCGTGCGGGATC ((((((....)))))), the folding enthalpy in data set [1] was -35.8 kcal/mol. Also, in data set [2], the Tm is 66.3 °C.

On to GATCCCGTTCGGGATC ((((((....)))))), for which the folding enthalpy in data set [1] is -43.2 kcal/mol. Moreover, in data set [2], the Tm stood at 67.8 °C.

Regarding GATCCCTAGAGGGATC ((((((....)))))), the folding enthalpy in data set [1] was -40.2 kcal/mol. Further, the Tm in data set [2] was found to be 59 °C.

As for GATCCCTAGGGGATC ((((((...)))))), the folding enthalpy in data set [1] is -35.4 kcal/mol. The Tm in data set [2] was determined as 61.1 °C.

Regarding GATCCCTAGGGGGATC ((((((....)))))), the folding enthalpy in data set [1] is -34.8 kcal/mol. Also, the Tm in data set [2] was found to be 60.4 °C.

Turning to GATCCCTCGTGGGATC ((((((....)))))), the folding enthalpy in data set [1] was -40.2 kcal/mol. In addition, in data set [2], the Tm was 62.2 °C.

Regarding GATCCCTGCGGGATC ((((((...)))))), the folding enthalpy in data set [1] is -35.8 kcal/mol. In addition, the Tm in data set [2] came to 66.1 °C.

As for GATCCCTGGAGGGATC ((((((....)))))), the folding enthalpy in data set [1] is -34.4 kcal/mol. The Tm in data set [2] stood at 59.4 °C.

On to GATCCCTTCGGGATC ((((((...)))))), for which the folding enthalpy in data set [1] was -41.1 kcal/mol. For the same sequence, the Tm in data set [2] was 65.3 °C.

GATCCCTTGAGGGATC ((((((....)))))): the folding enthalpy in data set [1] is -42.9 kcal/mol. Further, the Tm in data set [2] turned out to be 62.4 °C.

Turning to GATCCGAACCGGATC ((((((...)))))), in data set [1], the folding enthalpy was -40.2 kcal/mol. Moreover, in data set [2], the Tm amounted to 57 °C.

On to GATCCGAAGACGGATC ((((((....)))))), for which, in data set [1], the folding enthalpy is -37 kcal/mol. Also, the Tm in data set [2] was 54.7 °C.

For GATCCGACATCGGATC ((((((....)))))), in data set [1], the folding enthalpy was -46.8 kcal/mol. In addition, the Tm in data set [2] came out at 55.8 °C.

GATCCGACCTCGGATC ((((((....)))))): the folding enthalpy in data set [1] is -40.9 kcal/mol. Besides, the Tm in data set [2] was 59.1 °C.

For GATCCGAGATCGGATC ((((((....)))))), the folding enthalpy in data set [1] was -42.3 kcal/mol. In addition, the Tm in data set [2] stood at 56.4 °C.

For the sequence GATCCGAGTGCGGATC ((((((....)))))), the folding enthalpy in data set [1] was -40.6 kcal/mol. Further, the Tm in data set [2] amounted to 59.1 °C.

On to GATCCGATACGGATC ((((((...)))))), for which the folding enthalpy in data set [1] was -32.7 kcal/mol. Further, in data set [2], the Tm came out at 59.6 °C.

As for GATCCGATCCGGATC ((((((...)))))), the folding enthalpy in data set [1] was -33.7 kcal/mol. Further, the Tm in data set [2] was determined as 58.5 °C.

GATCCGCACACGGATC ((((((....)))))): the folding enthalpy in data set [1] is -44.5 kcal/mol. Besides, the Tm in data set [2] turned out to be 59.9 °C.

Take GATCCGCAGCCGGATC ((((((....)))))): in data set [1], the folding enthalpy is -40.7 kcal/mol. In data set [2], the Tm was 55.9 °C.

For the sequence GATCCGCATCCGGATC ((((((....)))))), the folding enthalpy in data set [1] is -38 kcal/mol. Moreover, in data set [2], the Tm turned out to be 56.6 °C.

GATCCGCCGTCGGATC ((((((....)))))): the folding enthalpy in data set [1] was -40.7 kcal/mol. The Tm in data set [2] is 56.9 °C.

These data come from the array DNA melting data of Ke et al. (doi:10.1101/2024.01.08.574731).
